Active and inactive are the calls of the source. No cut-off for these calls is given here.
Key:
U-87MG ATCC = assay: Downregulation of NKX3.1 mRNA expression in human U87 cells at 25 nM incubated for 12 hrs by qRT-PCR analysis; format: functional, cell-based
How it was run: (§1)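 T98G and U87 cells, 2 × 10^5 per well, adhered overnight and were treated at 25 nM for 12 h. RNA was extracted with RiboZol and DNase I-treated. AR, PSA and NKX3.1 were measured by real-time PCR, normalized to 18S by 2−ΔΔCt, three replicates per cDNA.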

A 172 = assay: Antiproliferative activity against human A 172 cells assessed as reduction in cell viability incubated for 48 hrs by MTT assay; format: functional, cell-based; details: A 172, 48 h
How it was run: (§2)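 MTT assay; 3000 cells/well in RPMI 1640 or DMEM with 10% FBS, seeded 24 h, then exposed 48 h to a range of concentrations in DMSO (final ≤0.1%); vehicle controls. MTT 1 mg/mL for 2 h at 37 °C, dye dissolved in DMSO, absorbance 570 nm; eight replicates; IC50 by nonlinear regression.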

[1] = target: T1, Androgen receptor (Homo sapiens) (UniProt P10275); assay: Inhibition of AR transcriptional activity in human U87 cells assessed as reduction in AR mRNA expression at 25 nM incubated for 12 hrs by qRT-PCR analysis; format: cell-based; how it was run: as §1
T1 sequence (whole entry): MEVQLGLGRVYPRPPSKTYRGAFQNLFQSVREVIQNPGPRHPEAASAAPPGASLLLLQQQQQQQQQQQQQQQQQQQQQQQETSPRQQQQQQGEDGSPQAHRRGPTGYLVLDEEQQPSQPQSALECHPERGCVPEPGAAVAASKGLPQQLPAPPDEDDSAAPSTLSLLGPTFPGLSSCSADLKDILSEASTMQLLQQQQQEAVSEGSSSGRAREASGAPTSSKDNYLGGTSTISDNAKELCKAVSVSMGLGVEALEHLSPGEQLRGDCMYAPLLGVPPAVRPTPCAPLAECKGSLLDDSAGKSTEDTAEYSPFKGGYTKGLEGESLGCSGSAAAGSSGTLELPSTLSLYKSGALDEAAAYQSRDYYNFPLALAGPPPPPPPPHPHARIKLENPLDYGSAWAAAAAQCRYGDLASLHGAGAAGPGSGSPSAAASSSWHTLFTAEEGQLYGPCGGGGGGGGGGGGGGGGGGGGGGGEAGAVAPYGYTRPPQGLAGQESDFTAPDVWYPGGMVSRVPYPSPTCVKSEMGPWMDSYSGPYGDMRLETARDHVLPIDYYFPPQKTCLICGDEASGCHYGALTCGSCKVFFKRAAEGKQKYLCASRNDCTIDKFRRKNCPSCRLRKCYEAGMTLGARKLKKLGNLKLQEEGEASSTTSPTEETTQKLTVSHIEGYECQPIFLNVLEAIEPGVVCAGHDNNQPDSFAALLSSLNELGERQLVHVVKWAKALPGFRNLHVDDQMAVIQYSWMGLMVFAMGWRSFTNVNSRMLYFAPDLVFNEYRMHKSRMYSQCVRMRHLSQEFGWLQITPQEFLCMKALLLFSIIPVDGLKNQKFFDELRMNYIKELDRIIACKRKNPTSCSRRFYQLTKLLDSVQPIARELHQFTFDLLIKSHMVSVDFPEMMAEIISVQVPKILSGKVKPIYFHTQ

U-251 = assay: Antiproliferative activity against human U-251 cells assessed as reduction in cell viability incubated for 48 hrs by MTT assay; format: functional, cell-based; details: U-251, 48 h; how it was run: as §2
[2] = target: Heat shock protein beta-1 (Homo sapiens) (UniProt P04792); assay: Inhibition of HSP27 in human T98G cells assessed as reduction in AR-V7 expression level at 50 to 100 nM in presence of MG132 by Western blot analysis; format: cell-based; details: dose 50-100 nM
Heat shock protein beta-1 (Homo sapiens), sequence (P04792 whole entry): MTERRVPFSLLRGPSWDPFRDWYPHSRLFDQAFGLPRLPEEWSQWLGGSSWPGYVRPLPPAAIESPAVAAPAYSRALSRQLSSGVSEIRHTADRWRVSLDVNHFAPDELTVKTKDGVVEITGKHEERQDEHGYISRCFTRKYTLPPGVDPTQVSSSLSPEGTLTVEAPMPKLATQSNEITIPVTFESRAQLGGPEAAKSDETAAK
How it was run: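 Cells were treated in six-well plates (with or without MG132 where stated), then lysed in RIPA with protease inhibitors. 50 μg protein was run on 10% SDS-PAGE and transferred to PVDF. Membranes were blocked in 5% milk/TBS-T, probed with AR or AR-V7 antibodies overnight at 4 °C, and detected by chemiluminescence. Densitometry was used; n = 3.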

In the case of `COc1ccc(C(=O)Nc2ccc(NS(C)(=O)=O)c(OCc3cc(OC)ccc3OC)c2)cc1`, the inhibition (U-87MG ATCC) is reported as “Active”, the IC50 (A 172) is reported as 6.24 nM and the inhibition [1] is reported as “Active”. The IC50 (U-251) was 4 nM and the inhibition [2] was “inactive”.

Source: ChEMBL document CHEMBL4706680, “Small-Molecule HSP27 Inhibitor Abolishes Androgen Receptors in Glioblastoma” (J Med Chem, 2021)
